Measurements collected from several papers.
Each line is one published result; the experiments were not run side by side.
Target: Fibroblast growth factor receptor 1 (FGFR1, Homo sapiens, UniProt P11362)

SMILES	test	setting	remaining binding
CNC(=O)Nc1ccc2c(c1)CC[C@@]21OC(=O)N(CC(=O)N(Cc2ccc(F)cc2)[C@@H](C)C(F)(F)F)C1=O	cell-free assay, competition with immobilised ligand	1 µM	82%
F[C@@H]1CCN(c2nccc(-c3cnn4ncccc34)n2)C1	binding	1 µM	87%
Nc1ncc2c(n1)-c1c([nH]c3ccc(C#CC4CC4)cc13)CCCC2	binding, competition with immobilised ligand	1 µM	79%
N[C@@H]1CCN(c2nccc(-c3cnn4ncccc34)n2)C1	binding	1 µM	96%
CO[C@H]1CC[C@H](CNc2ccc(S(=O)(=O)NC(=O)c3ccc(N4CCN(CC5=C(c6ccc(Cl)cc6)CC(C)(C)CC5)CC4)cc3Oc3cnc4[nH]ccc4c3)cc2[N+](=O)[O-])CC1	cell-free assay, competition with immobilised ligand	1 µM	68%
CC1CCCN1c1nccc(-c2cnn3ncccc23)n1 (stereo not shown)	binding	1 µM	100%
O=C(NCC1CCOCC1)c1n[nH]cc1NC(=O)c1c(F)cccc1F	binding, competition with immobilised ligand	1 µM	100%
Cc1cnc(Nc2ccc(C(=O)N3CCC(N4CCCC4)CC3)cc2)nc1-c1cc2ccccc2s1	binding, competition with immobilised ligand	1 µM	10%
CCN1CCN(Cc2ccc(C(=O)Nc3ccc(C)c(Oc4ccc5c(c4)CC(=O)N5)c3)cc2C(F)(F)F)CC1	binding, competition with immobilised ligand	1 µM	78%
CC1=C(C#N)[C@@H](c2ccc3[nH]nc(C)c3c2)C(C#N)=C(c2ccc(Cl)cc2)N1	cell-free assay, competition with immobilised ligand	1 µM	86.6%
C=CC(=O)N1CCC(C(=O)NCC(=O)N2CCN(c3nc(-c4cnc(N)nc4C(F)F)nc(N4CCOCC4)n3)CC2)CC1	binding, competition with immobilised ligand	1 µM	100%
C[C@@H](c1ccc(-n2cnc3c(N)ncnc32)cc1)N1CCc2nn(C)c(Cc3ccccc3)c2C1=O	binding, competition with immobilised ligand	0.1 µM	94%
O=C(O)[C@H]1[C@H](Cn2nnc3ccccc3c2=O)CC[C@@H]1C(=O)c1ccc(OCCC2CCOCC2)cc1	cell-free assay, competition with immobilised ligand	1 µM	98%
CN(C)c1nccc(-c2cnc3ncccn23)n1	binding	1 µM	82%
O=C(O)c1cc(-c2ccc(C3CCNCC3)cc2)c2ccc(-c3ccc(C(F)(F)F)cc3)cc2c1	cell-free assay, competition with immobilised ligand	1 µM	100%
O=C(NCCCN1CCOCC1)c1ccc(Nc2ncc(Cl)c(-c3ccc(Cl)s3)n2)cc1	binding, competition with immobilised ligand	1 µM	27%
C[C@@H]1CCN(c2nccc(-c3cnn4ncccc34)n2)C1	binding	1 µM	100%
O=C(c1ccc(Nc2ncc(Cl)c(-c3cc4ccccc4s3)n2)cc1)N1CCC(N2CCCC2)CC1	binding, competition with immobilised ligand	1 µM	36%
c1cnn2ncc(-c3ccnc(N4CCC45COC5)n3)c2c1	binding	1 µM	100%
COc1cnc(Nc2cccc(S(N)(=O)=O)c2)nc1N1CCN(c2ccccc2)CC1	binding, competition with immobilised ligand	1 µM	100%
CN(CCCC(F)(F)F)c1nccc(-c2cnn3ncccc23)n1	binding	1 µM	46%
COc1cccc(CNC(=O)c2nc3scc(COCc4ccc(C(=O)O)cc4)c3c(=O)[nH]2)c1	cell-free assay, competition with immobilised ligand	1 µM	86.5%
